Values after ≈ are worked out from the molar mass of the structure shown. Active and inactive are the calls of the source. The calls are words filed in the database; no cut-off is given here.
Legend:
[1] = system: Mycobacterium tuberculosis; test: Antitubercular activity against Mycobacterium tuberculosis H37Rv assessed as disruption of membrane potential at 0.4 ug/ml after 20 mins at pH 7.4 by DiOC2-based spectrofluorimetric analysis; assay type: functional, organism-based
Procedure, shortened: (§1)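 H37Rv grown to mid-log (OD580 ~0.6), resuspended to OD580 ~1.0 in 7H9 with 0.2% glycerol, 0.2% dextrose, 0.085% NaCl, 0.02% Tyloxapol at set pH (7.4, 5.5, 4.5; 5.5 also with 0.5 mM NaNO2). Compound added at 0.002–20 μg/mL final, then 15 μM DiOC2 for 20 min at room temperature, washed. Controls: CCCP 5 μM, rifampicin 0.4 μg/mL, DMSO. Red (488/610)/green (488/530) fluorescence ratio; triplicates, two experiments.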

[2] = system: Mycobacterium tuberculosis; test: Antitubercular activity against Mycobacterium tuberculosis H37Rv assessed as disruption of membrane potential at 5 uM after 20 mins at pH 7.4 by DiOC2-based spectrofluorimetric analysis; assay type: functional, organism-based; procedure, shortened: as §1
[3] = system: Mycobacterium tuberculosis; test: Antitubercular activity against Mycobacterium tuberculosis H37Rv assessed as disruption of membrane potential at 0.002 to 20 ug/ml after 20 mins at pH 5.5 by DiOC2-based spectrofluorimetric analysis; assay type: functional, organism-based; procedure, shortened: as §1
[4] = system: Mycobacterium tuberculosis; test: Antitubercular activity against Mycobacterium tuberculosis H37Rv assessed as disruption of membrane potential at 0.002 to 20 ug/ml after 20 mins at pH 4.5 by DiOC2-based spectrofluorimetric analysis; assay type: functional, organism-based; procedure, shortened: as §1
[5] = system: Mycobacterium tuberculosis; test: Antitubercular activity against Mycobacterium tuberculosis H37Rv expressing pH sensitive ratiometric GFP assessed as reduction of intrabacterial pH at 0.002 to 20 ug/ml after 16 hrs at pH 7.5 by spectrofluorimetric analysis; assay type: functional, organism-based
Procedure, shortened: (§2)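 H37Rv carrying pH-sensitive ratiometric GFP plasmid, grown to mid-log (OD580 ~0.6), diluted to OD580 ~0.3 in 7H9 at pH 7.5, 6.5 or 5.5, with or without 0.5 mM NaNO2. Compound or DMSO exposure 16 h. Fluorescence at excitation 395/emission 510 and excitation 475/emission 510; intrabacterial pH inferred from the ratio of the two readings.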

[6] = system: Mycobacterium tuberculosis; test: Antitubercular activity against Mycobacterium tuberculosis H37Rv assessed as disruption of membrane potential after 20 mins at pH 7.4 by DiOC2-based spectrofluorimetric analysis; assay type: functional, organism-based; procedure, shortened: as §1
[7] = system: Mycobacterium tuberculosis; test: Antitubercular activity against Mycobacterium tuberculosis H37Rv; assay type: functional
[8] = system: Mycobacterium tuberculosis H37Rv; test: Drug metabolism in Mycobacterium tuberculosis H37Rv assessed as tizoxanide formation at 1 to 10 fold MIC after 16 hrs by LC/MS analysis; assay type: ADME, organism-based; details: in vivo
[9] = system: Mycobacterium tuberculosis H37Rv; test: Drug uptake in Mycobacterium tuberculosis H37Rv at 1 to 10 fold MIC after 16 hrs by LC/MS analysis; assay type: ADME, organism-based; details: in vivo
[10] = system: Mycobacterium tuberculosis; test: Antitubercular activity against Mycobacterium tuberculosis H37Rv expressing pH sensitive ratiometric GFP assessed as reduction of intrabacterial pH after 16 hrs at pH 7.5 by spectrofluorimetric analysis; assay type: functional, organism-based; procedure, shortened: as §2
[11] = system: Mycobacterium tuberculosis H37Rv; test: Drug metabolism in Mycobacterium tuberculosis H37Rv assessed as [13C]acetylation at 1 to 10 fold MIC after 16 hrs by LC/MS analysis; assay type: ADME, organism-based; details: in vivo

For CO[C@H]1/C=C/O[C@@]2(C)Oc3c(C)c(O)c4c(O)c(c(/C=N/N5CCN(C)CC5)c(O)c4c3C2=O)NC(=O)/C(C)=C\C=C\[C@H](C)[C@H](O)[C@@H](C)[C@@H](O)[C@@H](C)[C@H](OC(C)=O)[C@@H]1C, which Activity [1] is on record?
The Activity was “inactive”.

N#CC(C#N)=NNc1cccc(Cl)c1 was tested. Which Activity [2] did it give?
The Activity was “Active”.

How did the Activity [3] turn out when O=C(Nc1ccc([N+](=O)[O-])cc1Cl)c1cc(Cl)ccc1O was run?
The Activity was “Active”.

And the Activity [4]?
The Activity was “inactive”.

And the Activity [5]?
The Activity was “Active”.

What about the Activity [6] of the same compound?
The Activity was “Dose-dependent effect”.

What does the source list for CC(=O)Oc1ccccc1C(=O)Nc1ncc([N+](=O)[O-])s1 [NITAZOXANIDE]?
Activity [3]: Active; MIC [7]: 1 µg/mL (≈ 3.25 µM); Drug metabolism [8]: Active; Drug uptake [9]: Active; Activity [4]: inactive; Activity [6]: Dose-dependent effect; Activity [10]: Dose-dependent effect

O=C(Nc1ncc([N+](=O)[O-])s1)c1ccccc1O [TIZOXANIDE] was tested. Which Drug metabolism [11] did it give?
Its Drug metabolism is “Not Active”.

Reference: ChEMBL document CHEMBL2176921, “Nitazoxanide Disrupts Membrane Potential and Intrabacterial pH Homeostasis of Mycobacterium tuberculosis” (ACS Med Chem Lett, 2011)
